The record followed here is PubChem BioAssay AID602152 (Broad Institute, 2011).

Active and inactive are the calls of the source.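 How the source made its calls: active means efflux reduced below the neutral control level, like a known efflux blocker; inactive means efflux raised or left unchanged.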

This experiment can be described thus: SR-BI-mediated cholesterol efflux to HDL inhibition, dose response, mechanism study for SR-BI HDL uptake inhibitor project, ldlA[mSR-BI] cells, [3H]cholesterol, dry powder (AID 602152). Particulars: [3H]cholesterol efflux to HDL, LSC; at 25 µM (top of the series). The method, boiled down: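 Test system: ldlA[mSR-BI] cells, mouse SR-BI expressing; medium: pH 7.4 assay medium, 0.5% DMSO; dosing: compounds delivered in 0.5% DMSO; schedule: 2-day label, 24 h equilibration, 1 h compound, 2 h efflux; detection: liquid scintillation counting of 3H in medium and cells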

Consider `C[C@H](C(=O)NC1CCCC1)N(C(=O)Cn1nnc(-c2ccc3c(c2)OCO3)n1)C1CCCCC1`, for which the efflux, percent of neutral control is 6.75% (active).

`COCC(=O)N1CCc2cc(-c3csc(NC(=O)c4cc(OC)cc(OC)c4)n3)ccc21`: the efflux, percent of neutral control is 9.23% (active).
